Substitutions are numbered along the chain they refer to. The source made the active and inactive calls. No cut-off for these calls is given here.
Tests used:
Mus musculus [1] = species: Mus musculus; assay: Adjuvant activity in immunized C57BL/6 mouse assessed as increase in antigen specific IFNgamma production in spelnocytes at 0.3 umol treated with ovalbumin for 7 days followed by stimulation with OVA for 7 days and restimulation with OVA measured 24 to 48 hrs post OVA challenge; format: functional, cell-based
Method in brief: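 C57BL/6 mice (8–12 wk) given s.c. oil-in-water emulsion (mineral oil/Tween-80/PBS 9:1:90) holding OVA 200 μg ± adjuvant 0.3 μmol; controls were OVA alone or no OVA. Footpad challenge with OVA 100 μg on day 7, spleens taken day 14. Splenocytes restimulated with OVA 10, 30 or 100 μg/mL. Cell number read at 450 nm after 3 h with a count reagent; IFN-γ and IL-17 measured by ELISA.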

[2] = molecular target: T1, C-type lectin domain family 4 member E (Homo sapiens) (UniProt Q9ULY5); assay: Binding affinity to recombinant human mincle extracellular domain fused with human IgG Fc expressed in HEK293T cells at 0.1 nmol by ELISA; format: cell-based; conditions: HEK-293T
T1 sequence (whole entry): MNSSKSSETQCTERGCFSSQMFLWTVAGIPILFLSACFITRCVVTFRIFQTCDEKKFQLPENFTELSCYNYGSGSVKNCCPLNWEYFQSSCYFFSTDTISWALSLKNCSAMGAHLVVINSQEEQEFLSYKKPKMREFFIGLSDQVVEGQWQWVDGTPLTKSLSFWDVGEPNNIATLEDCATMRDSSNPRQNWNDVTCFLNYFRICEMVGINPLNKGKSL

BMDM [3] = assay: Immunostimulatory activity in mincle-/- C57BL/6 mouse GM-CSF derived BMDM assessed as increase in TNF release at […] after 24 hrs by sandwich ELISA method; format: functional, cell-based
Method in brief: (§1)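 Wild-type or Mincle−/− C57BL/6 bone marrow was cultured 8 days with GM-CSF 50 ng/mL in complete RPMI. Macrophages were detached with Acutase and seeded on ligand-coated plates (0.1 or 1 nmol/well); LPS 100 ng/mL was used as comparator. Supernatant was taken at 24 h and TNF, IL-6, IL-1β and MIP-2 measured by sandwich ELISA. Representative of three experiments in triplicate (±SD).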

BMDM [4] = assay: Immunostimulatory activity in mincle-/- C57BL/6 mouse GM-CSF derived BMDM assessed as increase in MIP2 release at […] after 24 hrs by sandwich ELISA method; format: functional, cell-based; method in brief: as §1
[5] = tested on: T2, C-type lectin domain family 4 member E (Homo sapiens), Q9ULY5 [R183A]; assay: Agonist activity at human mincle R183A mutant expressed in NFAT-GFP reporter cells up to 3000 pmol after 18 hrs by flow cytometric analysis; format: cell-based
T2 sequence (whole entry): T1 sequence (whole entry) with R183A
Method in brief: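 The hMincle R183A mutant, made by site-directed mutagenesis, was retrovirally introduced into 2B4 NFAT-GFP cells expressing FcRγ only. Cells were stimulated on plates coated with increasing ligand amounts for 18 h, and NFAT-GFP was read by flow cytometry. Mean of two independent experiments in duplicate (±SEM).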

Mus musculus [6] = species: Mus musculus; assay: Adjuvant activity in immunized C57BL/6 mouse assessed as increase in OVA-specific IgG2b production in serum at 0.3 umol treated with ovalbumin for 7 days followed by stimulation with OVA for 7 days and restimulation with OVA measured 24 to 48 hrs post OVA challenge; format: functional

Activity [2]: Active
Activity [5]: inactive
Compound: CCCCCCCCCCCCCCCCCCOc1ccc(C(=O)OC[C@H]2O[C@H](O[C@H]3O[C@H](COC(=O)c4ccc(OCCCCCCCCCCCCCCCCCC)cc4O)[C@@H](O)[C@H](O)[C@H]3O)[C@H](O)[C@@H](O)[C@@H]2O)c(O)c1
Activity (Mus musculus [1]): Active
Activity (BMDM [3]): inactive
Activity (BMDM [4]): inactive
Activity (Mus musculus [6]): Active

Reference: ChEMBL document CHEMBL4033780, “Lipidated Brartemicin Analogues Are Potent Th1-Stimulating Vaccine Adjuvants” (J Med Chem, 2018)
